From ChEMBL document CHEMBL5104102, “Discovery of FtsZ inhibitors by virtual screening as antibacterial agents and study of the inhibition mechanism” (RSC Med Chem, 2022)
≈ marks a conversion by molar mass, not a printed value.

What was measured:
Bacillus subtilis = experiment: Antibacterial activity against Bacillus subtilis 168 assessed as inhibition of bacterial growth incubated for 18 hrs by CLSI protocol based two-fold serial dilution assay; format: functional
Outline: (§1)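 B. subtilis 168 or E. coli ATCC 25922 was grown in MHB and tested by CLSI-based broth microdilution. An overnight culture (37 °C, 250 rpm) was diluted tenfold, grown 2 h, and set to 5 × 10^6 CFU mL−1 by A600. Cells were added to two-fold serial compound dilutions (1% DMSO) and incubated 18 h at 37 °C. Read-out was A600, in duplicate. MIC was the lowest concentration giving A600 < 0.1.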

Staphylococcus aureus [1] = experiment: Antibacterial activity against Staphylococcus aureus 29213 assessed as inhibition of bacterial growth incubated for 18 hrs by CLSI protocol based two fold serial dilution method; format: functional
Outline: as §1, with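 “S. aureus” for “B. subtilis 168 or E. coli”, “29213” for “25922”, “CAMHB” for “MHB”, “mL−1.” for “mL−1 by A600.”, “with” for “giving”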

Escherichia coli [2] = experiment: Antibacterial activity against Escherichia coli 25922 assessed as inhibition of bacterial growth incubated for 18 hrs by CLSI protocol based two fold serial dilution method; format: functional; outline: as §1
Staphylococcus aureus [3] = experiment: Antibacterial activity against methicillin-resistant Staphylococcus aureus BAA 41 assessed as inhibition of bacterial growth incubated for 18 hrs by CLSI protocol based two fold serial dilution method; format: functional
Outline: (§2)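 CAMHB culture grown overnight at 37 °C with shaking at 250 rpm, diluted 10-fold, and grown 2 h. Inoculum set to 5 × 10^6 CFU mL−1 by A600. Compounds in DMSO were serially diluted two-fold, with 1% DMSO per well. Read at A600 after 18 h at 37 °C. MIC is the lowest concentration giving A600 < 0.1. Run in duplicate.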

Staphylococcus aureus [4] = experiment: Antibacterial activity against methicillin-resistant Staphylococcus aureus BAA 44 assessed as inhibition of bacterial growth incubated for 18 hrs by CLSI protocol based two fold serial dilution method; format: functional; outline: as §2
Staphylococcus aureus [5] = experiment: Antibacterial activity against methicillin-resistant Staphylococcus aureus ATCC 43300 assessed as inhibition of bacterial growth incubated for 18 hrs by CLSI protocol based two fold serial dilution method; format: functional; outline: as §2
Staphylococcus aureus [6] = experiment: Antibacterial activity against methicillin-resistant Staphylococcus aureus ATCC 33591 assessed as inhibition of bacterial growth incubated for 18 hrs by CLSI protocol based two fold serial dilution method; format: functional; outline: as §2
Staphylococcus aureus [7] = experiment: Antibacterial activity against methicillin-resistant Staphylococcus aureus ATCC 33592 assessed as inhibition of bacterial growth incubated for 18 hrs by CLSI protocol based two fold serial dilution method; format: functional; outline: as §2
Staphylococcus aureus [8] = experiment: Antibacterial activity against methicillin-resistant Staphylococcus aureus BAA 1720 assessed as inhibition of bacterial growth incubated for 18 hrs by CLSI protocol based two fold serial dilution method; format: functional; outline: as §2
Escherichia coli [9] = experiment: Synergistic antibacterial activity against Escherichia coli 25922 assessed as inhibition of bacterial growth incubated for 18 hrs in presence of PMBN by checkerboard assay; format: functional
Outline: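 E. coli ATCC 25922 was tested in MHB by the broth microdilution format with two-fold serial compound dilutions. Polymyxin B nonapeptide was added to each well at 20 μg mL−1 final before adding bacteria at 5 × 10^5 CFU mL−1. Growth was read by A600.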

Staphylococcus aureus [10] = experiment: Synergistic antibacterial activity against methicillin-resistant Staphylococcus aureus BAA 41 assessed as inhibition of bacterial growth incubated for 18 hrs in presence of methicillin by checkerboard assay; format: functional
Outline: (§3)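 Checkerboard: test compound serially diluted two-fold across the plate and methicillin serially diluted down it. Bacteria added at 5 × 10^5 CFU mL−1. Incubated at 37 °C for 16–24 h, then growth read at A600. Untreated-cell columns included. FICI calculated from the combination MICs.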

Staphylococcus aureus [11] = experiment: Synergistic antibacterial activity against methicillin-resistant Staphylococcus aureus BAA 41 assessed as FICI incubated for 18 hrs in presence of methicillin by checkerboard assay; format: functional; outline: as §3
Staphylococcus aureus [12] = experiment: Synergistic antibacterial activity against methicillin-resistant Staphylococcus aureus BAA 41 assessed as inhibition of bacterial growth incubated for 18 hrs in presence of PC190723 by checkerboard assay; format: functional
Staphylococcus aureus [13] = experiment: Synergistic antibacterial activity against methicillin-resistant Staphylococcus aureus BAA 41 assessed as FICI incubated for 18 hrs in presence of S2727 by checkerboard assay; format: functional
Outline: (§4)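 Checkerboard against MRSA BAA 41. Compound two-fold serially diluted across the plate and methicillin down it. Inoculum 5 × 10^5 CFU mL−1, with untreated-cell columns. Incubated at 37 °C for 16–24 h and growth read as A600. FICI computed from the combined MICs, and <0.5 taken as synergy.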

Staphylococcus aureus [14] = experiment: Synergistic antibacterial activity against methicillin-resistant Staphylococcus aureus BAA 41 assessed as FICI incubated for 18 hrs in presence of S2163 by checkerboard assay; format: functional; outline: as §4
Staphylococcus aureus [15] = experiment: Synergistic antibacterial activity against methicillin-resistant Staphylococcus aureus BAA 41 assessed as FICI incubated for 18 hrs in presence of PC190723 by checkerboard assay; format: functional; outline: as §4
Staphylococcus aureus [16] = experiment: microbe, parasite or virus in culture; conditions: BAA 41, 18 h
Staphylococcus aureus [17] = experiment: microbe, parasite or virus in culture; conditions: BAA 41, 18 h; remark: listed apart in the source

| SMILES | MIC (Bacillus subtilis) | MIC (Staphylococcus aureus [1]) | MIC (Escherichia coli [2]) | MIC (Staphylococcus aureus [3]) | MIC (Staphylococcus aureus [4]) | MIC (Staphylococcus aureus [5]) | MIC (Staphylococcus aureus [6]) | MIC (Staphylococcus aureus [7]) | MIC (Staphylococcus aureus [8]) | MIC (Escherichia coli [9]) | MIC (Staphylococcus aureus [10]) | fractional inhibitory concentration index (FICI) (Staphylococcus aureus [11]) | MIC (Staphylococcus aureus [12]) | fractional inhibitory concentration index (FICI) (Staphylococcus aureus [13]) | fractional inhibitory concentration index (FICI) (Staphylococcus aureus [14]) | fractional inhibitory concentration index (FICI) (Staphylococcus aureus [15]) | MIC (Staphylococcus aureus [16]) | MIC (Staphylococcus aureus [17]) |
| --- | --- | --- | --- | --- | --- | --- | --- | --- | --- | --- | --- | --- | --- | --- | --- | --- | --- | --- |
| CCc1cncnc1N1CCN(Cc2nc3cc(C(F)(F)F)ccc3[nH]2)CC1 | 128 µg/mL (≈ 328 µM) | 128 µg/mL (≈ 328 µM) | > 128 µg/mL | 64 µg/mL (≈ 164 µM) | 64 µg/mL (≈ 164 µM) | 32 µg/mL (≈ 82 µM) | 64 µg/mL (≈ 164 µM) | 64 µg/mL (≈ 164 µM) | 64 µg/mL (≈ 164 µM) | 64 µg/mL | 128 µg/mL | >1 |  |  |  |  |  |  |
| CCOC(=O)C(CCc1ccccc1)NC(C)C(=O)N1Cc2ccccc2CC1C(=O)O.Cl (stereo not drawn) | > 128 µg/mL | > 128 µg/mL | > 128 µg/mL |  |  |  |  |  |  |  |  |  |  |  |  |  |  |  |
| COc1cccc(OC)c1C(=O)N[C@@H]1C(=O)N2[C@@H]1SC(C)(C)[C@@H]2C(=O)O [METHICILLIN] |  |  |  | 1020 µg/mL (≈ 2690 µM) | 512 µg/mL (≈ 1350 µM) | 256 µg/mL (≈ 673 µM) | 512 µg/mL (≈ 1350 µM) | 256 µg/mL (≈ 673 µM) | 256 µg/mL (≈ 673 µM) |  |  |  | 4 µg/mL | 0.5 | >1 | 0.52 | 4 µg/mL (≈ 10.5 µM) | 1 µg/mL (≈ 2.63 µM) |
| Cc1cnc(-c2cc(N3CCN(C(=O)CCS(C)(=O)=O)CC3)ncc2Cl)c(C)c1 | > 128 µg/mL | > 128 µg/mL | > 128 µg/mL |  |  |  |  |  |  |  |  |  |  |  |  |  |  |  |
| COc1ccccc1S(=O)(=O)Nc1ccc2c(c1)CN(C)C(=O)N2 | > 128 µg/mL | > 128 µg/mL | > 128 µg/mL |  |  |  |  |  |  |  |  |  |  |  |  |  |  |  |
